T cruzi growth-1 = T. cruzi proliferation inhibition; AID 624255; inhibition, % at 8.34 µM; actives 5.9% (n = 77,000); T. cruzi beta-gal in NIH3T3, GalScreen luminescence, 90 h;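 active = mean inhibition above about 93%, with at least 55% of replicates each passing it, limit read from the data, passing the limit was not always enough; inconclusive = only one of those two conditions holds; inactive = neither condition holds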
Pf Dd2 inh = inhibitors of Plasmodium falciparum Dd2 growth; P. falciparum Dd2 growth, SYBR Green, 72 h; hits give low values; activity change, % at 10 µM; actives 2.3% (n = 94,000); in the data active = activity change below about -80%; inconclusive = no clear call, values can overlap the other calls
IDH1 R132H inh = inhibitors of human IDH1 R132H; IDH1 R132H reductase, diaphorase/resazurin fluorescence, 60 min; inhibition, % at 10 µM; actives 0.18% (n = 70,000); AID 624101; in the data active = inhibition above about 34%; inconclusive = no clear call, values can overlap the other calls; inactive = below about 11%
Target sequence (O75874 whole entry R132H): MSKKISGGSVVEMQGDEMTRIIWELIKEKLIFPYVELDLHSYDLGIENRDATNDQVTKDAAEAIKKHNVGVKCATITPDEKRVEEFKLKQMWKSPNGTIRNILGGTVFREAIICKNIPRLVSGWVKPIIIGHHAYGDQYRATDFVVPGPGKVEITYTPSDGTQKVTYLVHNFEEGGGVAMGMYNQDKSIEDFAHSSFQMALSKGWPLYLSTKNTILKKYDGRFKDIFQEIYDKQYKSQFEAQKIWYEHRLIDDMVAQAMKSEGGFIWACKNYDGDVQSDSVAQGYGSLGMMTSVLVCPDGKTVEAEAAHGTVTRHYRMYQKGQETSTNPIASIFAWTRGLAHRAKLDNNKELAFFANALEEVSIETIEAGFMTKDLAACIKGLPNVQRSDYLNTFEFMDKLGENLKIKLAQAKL
GASC1 inh = blocks human GASC-1 (KDM4C) demethylase activity | Q9H3R0 | GST-KDM4C 2-372, H3K9me3 peptide, LANCE TR-FRET | inhibition, % at 12.5 µM | actives 0.15% (n = 96,000);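 active = mean replicate inhibition above about 25%, with at least 55% of replicates also reaching it, limit read from the data, passing the limit was not always enough; inconclusive = only one of those two conditions met; inactive = neither condition met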
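Material: GST-tagged GASC-1 (JMJD2C) catalytic fragment, aa 2-372 / Quantity: enzyme final amount 10 nM / Medium: HEPES buffer, pH 7.5, plus ascorbate / Doses: one test concentration per compound / Incubation: 30 min reaction, 60 min detection, RT / Measured by: LANCE TR-FRET / Read-out: inhibition from TR-FRET ratio decrease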
T cruzi growth-2 = blocks T. cruzi growth in NIH3T3 host cells. AID 651739. actives 72% (n = 5,600). inhibition, % at 8.35 µM. shares compounds with T cruzi growth-1. T. cruzi beta-gal in NIH3T3, GalScreen luminescence, 90 h;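 active = mean replicate inhibition above about 95% and at least 55% of replicates individually reaching it, limit read from the data; inconclusive = only one of the two criteria is met; inactive = neither criterion is met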
T cruzi growth-3 = Trypanosoma cruzi proliferation inhibition | shares compounds with T cruzi growth-1 | T. cruzi beta-gal in NIH3T3, GalScreen luminescence, 90 h | inhibition, % at 2.09 µM | actives 21% (n = 5,600) | AID 651740;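 active = mean inhibition above about 95%, with at least 55% of replicates also reaching it, limit read from the data; inconclusive = meets just one of the two conditions; inactive = meets neither condition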
NIH3T3 tox = NIH/3T3 (mouse) viability loss; shares compounds with T cruzi growth-1; NIH/3T3 viability, CellTiter-Glo ATP luminescence, 90 h; cytotoxicity (signal decrease), % at 8.35 µM; actives 14% (n = 5,600); AID 651742;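 active = mean signal decrease across replicates above about 35% based on untreated-well scatter, with enough replicates individually passing, limit read from the data; inconclusive = no rule stated though some were filed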
3T3 cytotox 2 = NIH/3T3 (mouse) viability loss. shares compounds with T cruzi growth-1. NIH/3T3 viability, CellTiter-Glo ATP luminescence, 90 h. inhibition, % at 24.9 µM. actives 56% (n = 5,600). AID 651744;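 active = mean loss of cell viability signal at or above a set limit, and enough replicates individually reaching it; inconclusive = meets only the mean limit or only the replicate share; inactive = meets neither condition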
Of the large screens only hits and unclear results are named; the others gave an inactive call (follow-up assays come after a bar, where shown). Compounds with a hit are over-represented: about 5.8% of the library has one in this group of screens.

C[C@@H]1CN([C@H](C)CO)C(=O)c2cc(NC(=O)Cc3cn(C)c4ccccc34)ccc2O[C@@H]1CN(C)Cc1ccccc1	none
C[C@H](CO)N1C[C@H](C)[C@H](CN(C)Cc2ccc(C(F)(F)F)cc2)OCCCC[C@H](C)Oc2ccc(NC(=O)C3CCCCC3)cc2C1=O	T cruzi growth-1 98.9 | T cruzi growth-2 inconclusive | T cruzi growth-3 111.5 | NIH3T3 tox inactive | 3T3 cytotox 2 54.9
CCCNC(=O)N1[C@H](CO)[C@H](c2ccc(C3=CCCCC3)cc2)[C@@H]1C#N	none
C[C@@H]1CCCCO[C@H](CN(C)C(=O)c2ccccc2)[C@H](C)CN([C@H](C)CO)C(=O)c2cc(NS(=O)(=O)c3ccc(Cl)cc3)ccc2O1	none
O=C(C[C@@H]1CC[C@@H]2[C@H](COC[C@@H](O)CN2Cc2cc(F)ccc2F)O1)N[C@H]1CCN(Cc2ccccc2)C1	none (no result: IDH1 R132H inh)
O=S(=O)(c1ccccc1)N1CCCCN2[C@@H](CO)[C@H](c3ccc(-c4ccccc4F)cc3)[C@@H]2C1	T cruzi growth-1 105.0 (no result: IDH1 R132H inh) | T cruzi growth-2 104.0 | T cruzi growth-3 inactive | NIH3T3 tox inactive | 3T3 cytotox 2 105.9
C[C@@H]1CN([C@H](C)CO)C(=O)c2cccc(NC(=O)c3ccncc3)c2O[C@H]1CN(C)Cc1ccncc1	none
COCC(=O)N1CCCCN2[C@@H](CO)[C@@H](c3ccc(C#Cc4ccc(OC)cc4)cc3)[C@@H]2C1	none (no result: IDH1 R132H inh)
C[C@@H]1CN([C@H](C)CO)C(=O)c2cc(NC(=O)c3ccncc3)ccc2O[C@@H](C)CCCCO[C@@H]1CN(C)Cc1ccc(C(F)(F)F)cc1	T cruzi growth-1 108.7 | T cruzi growth-2 109.1 | T cruzi growth-3 inactive | NIH3T3 tox inactive | 3T3 cytotox 2 25.6
COc1ccc(NC(=O)Cn2c(=O)n(-c3ccc(Cl)cc3)c(=O)c3c4c(sc32)CCCC4)cc1	none (no result: T cruzi growth-1, Pf Dd2 inh, GASC1 inh)
Cn1c(SCC(=O)O)nnc1-c1ccccc1	none (no result: T cruzi growth-1, Pf Dd2 inh, GASC1 inh)
CC(C)CC#Cc1ccc([C@H]2[C@H]3CN(C(=O)c4ccc5c(c4)OCO5)CCCCN3[C@H]2CO)cc1	T cruzi growth-1 113.3 (no result: IDH1 R132H inh) | T cruzi growth-2 100.9 | T cruzi growth-3 inactive | NIH3T3 tox inactive | 3T3 cytotox 2 103.6
COc1ccc2c3c(n(C)c2c1)[C@@H](CO)N(Cc1ccncc1)CC31CCN(C(=O)C2CC2)CC1	none (no result: T cruzi growth-1, IDH1 R132H inh, GASC1 inh)
CCN1CCN(Cc2c(C)[nH]c3ccc(Cl)cc3c2=O)CC1	none (no result: T cruzi growth-1, Pf Dd2 inh, GASC1 inh)
OC[C@@H]1[C@H](c2ccc(-c3cccc(F)c3)cc2)[C@H]2CN(CCC(F)(F)F)CCCCN12	T cruzi growth-1 107 (no result: IDH1 R132H inh) | T cruzi growth-2 99 | T cruzi growth-3 inactive | NIH3T3 tox inactive | 3T3 cytotox 2 104
C[C@H]1CN([C@@H](C)CO)C(=O)c2cc(NC(=O)Nc3cccc4ccccc34)ccc2O[C@@H]1CN(C)Cc1ccc(Oc2ccccc2)cc1	T cruzi growth-1 125 | T cruzi growth-2 98 | T cruzi growth-3 102 | NIH3T3 tox 41 | 3T3 cytotox 2 44
C[C@H]1CN([C@@H](C)CO)S(=O)(=O)c2ccc(C#Cc3cccc(F)c3)cc2O[C@H]1CN(C)S(=O)(=O)c1ccccc1F	T cruzi growth-1 111.3 | T cruzi growth-2 106.1 | T cruzi growth-3 inactive | NIH3T3 tox inactive | 3T3 cytotox 2 inconclusive
CC(C)CC#Cc1ccc2c(c1)O[C@@H](CN(C)CC1CC1)[C@@H](C)CN([C@@H](C)CO)S2(=O)=O	T cruzi growth-1 111 | T cruzi growth-2 110 | T cruzi growth-3 inactive | NIH3T3 tox inactive | 3T3 cytotox 2 103
CCn1c(SCC(=O)c2ccc(Br)cc2)nnc1-c1ccco1	none (no result: T cruzi growth-1, Pf Dd2 inh, GASC1 inh)

Screens: PubChem, Broad Institute
